Source: PubChem BioAssay
HKDC1 inhibitor = HKDC1 hexokinase inhibitors, primary screen, biochemical, fluorescence, uHTS; recombinant HKDC1, G6PDH/diaphorase resazurin coupled fluorescence; inhibition, % at 20 µM; AID 493160, 2011; Q2TB90; actives 0.16% (n = 340,000);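 active = inhibition above about 35% when tested at 20 µM, limit read from the data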;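 also: plate controls were DMSO wells with enzyme for no effect and DMSO wells lacking enzyme for full effect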
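Assay system: in-house recombinant HK5 (HKDC1) enzyme. Input: HKDC1 at 5 µg/mL. Medium: Tris pH 8.0 buffer with MgCl2, Tween-20, BSA, BME. Dosing: single 20 µM dose. Schedule: 90 min reaction incubation at room temperature, dark. Signal: resazurin-to-resorufin fluorescence via G6PDH and diaphorase coupling, 525/613 nm. Controls: DMSO-enzyme wells negative, buffer-substituted wells positive.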
beta cell repl = inducers of MIN6 beta-cell proliferation, primary screen, ATP luminescence, uHTS; MIN6 cells proliferation, ATPlite luminescence, 48 h; cells starved in 0.2% serum; 100% = growth in 10% serum; proliferation, % at 10 µM; actives 0.29% (n = 330,000);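 active = compounds whose signal lies at least 3.5 SD above the mean of all wells on their plate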;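 also: 0% = DMSO-treated cells in low-serum medium and 100% = 10% serum control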
IMP-1 inh = IMP-1 metallo-beta-lactamase inhibitors, primary screen, biochemical, epi-absorbance readout, Pseudomonas aeruginosa enzyme | metallo-beta-lactamase IMP-1 (Pseudomonas aeruginosa) | purified IMP-1, nitrocefin hydrolysis, epi-absorbance fluorescence | inhibition, % at 5.6 µM | actives 0.45% (n = 290,000);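 active = inhibition above the mean plus 3 SD of all compounds in the same screening run, cut at about 4.5% in these data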;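 also: 0% = IMP-1 with DMSO and 100% = DMSO wells lacking enzyme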
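System: purified IMP-1 / Input: IMP-1 dispensed at 0.2 nM / Medium: 50 mM HEPES pH 7.1, 50 µM ZnSO4, 0.05% Brij 35 / Timing: 15 min enzyme–compound preincubation, then 25 min nitrocefin reaction, 25 °C / Technique: plate fluorescence quenching by hydrolysis product, ex 480/em 530 nm / Repeats: singlicate testing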
PvdQ acylase = P. aeruginosa PvdQ acylase inhibitors, primary screen, biochemical, fluorescence, plate reader and imaging, single point; PvdQ acylase [Pseudomonas aeruginosa LESB58]; AID 488965, 2010; inhibition, % at 10 µM; purified PvdQ acylase; actives 0.063% (n = 340,000); in the data active = inhibition above about 30%, passing the limit was not always enough;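 also: 0% = vehicle neutral wells and 100% = reference inhibitor wells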
VIM-2 inhibitor = VIM-2 metallo-beta-lactamase inhibitors, primary screen, biochemical, epi-absorbance readout, Pseudomonas aeruginosa enzyme. purified VIM-2, nitrocefin hydrolysis, epi-absorbance fluorescence. inhibition, % at 5.6 µM. actives 0.89% (n = 290,000);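 active = inhibition above the mean of all tested compounds plus 3 SD, cutoff set per screening run, cut at about 7.5% in these data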;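 also: red hydrolysis product quenches plate fluorescence so inhibitors raise well fluorescence; 0% = enzyme with DMSO and 100% = DMSO without enzyme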
ATG4B inh = ATG4B protease inhibitors, primary screen, biochemical, fluorescence, uHTS; ATG4B cleavage of LC3-PLA2, NBD-HPC fluorescence, 1 h; inhibition, % at 8.33 µM; actives 0.51% (n = 340,000); AID 504462, 2011; in the data active = inhibition above about 40%
ATG4B confirm = ATG4B protease inhibitors, retest, confirmation, biochemical, fluorescence, single concentration | AID 504757, 2011 | inhibition, % at 8.33 µM | actives 92% (n = 320) | shares compounds with ATG4B inh | ATG4B protease fluorescent substrate cleavage assay; in the data active = inhibition above about 39%
PLA2 ctr = PLA2 enzyme inhibition, counter-screen for ATG4B inhibitor project, biochemical, single concentration, uHTS hits; shares compounds with ATG4B inh; purified PLA2, NBD-C6-HPC fluorescence, 45 min; inhibition, % at 8.33 µM; actives 66% (n = 1,600); AID 588402, 2011; in the data active = inhibition above about 50%
* = called active by the depositor; nt = not tested or not shown. The list is not random: actives were taken first. Their share in the collection is about 2%.

SMILES	HKDC1 inhibitor	beta cell repl	IMP-1 inh	PvdQ acylase	VIM-2 inhibitor	ATG4B inh	PLA2 ctr	others
O=C(NC1CCCC1)c1ccccc1OCc1ccccc1	6.8	1.0	-2.8	5.3	-1.0	65.6*	73.1*
Cc1onc(-c2ccccc2)c1C(=O)N/N=C(\N)COc1ccc(Cl)cc1	-23.2	2.9	-1.9	-9.7	-5.5	-3.5	nt
S=c1ncc2[nH]c(=S)[nH]c2[nH]1	0.3	nt	nt	10.9	nt	-3.6	nt
CCN(CC)C(=O)C12CC3CC(CC(Cl)(C3)C1)C2	-11.7	2.4	-2.9	-6.3	-3.0	-1.5	nt
C/C(CCc1oc2ccc(Cl)cc2c1-c1ccc(C)o1)=N\O	7.1	-5.9	-6.3	-3.1	-7.3	45.9*	71.3*
C=C(C)Cn1c(SCC)nc2ccccc2c1=O	-1.9	-2.6	-3.0	-6.9	-5.8	10.7	nt
CC(C)CCn1c(=O)c2ccccc2c2ccccc2c1=O	0.4	0.0	-3.8	-14.0	-2.7	64.2*	71.0*
COc1ccc(OC)c(-c2cc(C(=O)N3CCCc4ccccc43)no2)c1	1.0	-1.0	1.5	4.1	1.4	47.3*	31.5	ATG4B confirm=68.3*
Cc1noc(C(F)(F)F)c1C(=O)NNC(=O)c1cccc(C(F)(F)F)c1	-4.4	-2.9	0.2	1.6	-3.4	-4.7	nt
CC(C)(C)OC(=O)N1CCN(c2ccc(CNC(=O)c3ccc(Cl)cc3)cc2)CC1	3.7	-3.3	-4.1	5.1	-7.3	-7.2	nt
COc1c(Br)cc(C(N)=O)cc1OCc1ccccc1	-5.3	1.1	-4.1	-5.8	-2.4	66.6*	72.3*
N#CC1=C(S)N(c2ccccc2)C(c2ccc(-c3cc(Cl)ccc3Cl)o2)NC1=O (stereo not drawn)	4.1	-2.5	-0.1	6.3	-2.5	27.4	nt
S=C(NCc1cccs1)Nc1cccc(Cl)c1Cl	-9.2	0.0	0.4	-9.4	-0.4	51.5*	52.5*
Cc1ccc(NC(=O)COC(=O)c2ccccc2-c2nc3ccccc3s2)c(C)c1	0.1	-0.6	-3.9	-6.7	-4.8	14.5	nt
CN(C)C(=O)c1cc(Cl)ccc1Sc1cc(Cl)ccc1Cl	-1.2	1.3	-4.2	-9.0	-5.3	8.5	nt
Cn1cccc1C(=O)NC(=O)COC(=O)c1cc(S(=O)(=O)N2CCCCC2)ccc1Cl	-2.8	-1.9	-2.8	-0.8	-3.2	51.2*	51.6*
COc1ccc(NS(=O)(=O)c2cccc(C(=O)NCCCN3CCOCC3)c2)cc1	6.2	2.5	nt	4.7	nt	-10.4	nt
Fc1ccc(CNC(=S)NCc2ccc(F)cc2)cc1	-3.8	-2.5	-3.9	-18.5	-1.0	41.5*	45.2	ATG4B confirm=69.1*
O=C(NC1CCN(Cc2ccccc2)CC1)c1ccccc1OCc1ccccc1	-1.6	-2.6	-2.4	-12.3	-0.1	56.0*	62.3*
Cc1sc2ncn(CC(=O)N3CCOCC3)c(=O)c2c1-c1ccccc1	-3.5	0.3	-1.8	11.1	-2.8	4.4	nt
COc1ccc(/C=C2/N=C3CCCCCN3C2=O)cc1	1.9	-2.5	-0.8	5.1	-2.2	-16.4	nt
CCOC(=O)C(Cc1c[nH]c2ccc([N+](=O)[O-])cc12)(NC(C)=O)C(=O)OCC	12.3	nt	nt	-7.8	nt	-4.4	nt
Cc1cc(N/N=C/c2cccc(Cl)c2)nc(NCc2ccccc2)n1	0.3	-6.4	-3.0	-4.6	-0.6	76.3*	83.5*
CCNC(=O)/C(C#N)=C/c1c(N2CCN(c3ccccc3)CC2)nc2c(C)cccn2c1=O	-5.7	2.8	-1.5	4.9	1.3	3.9	nt
